The subject of experiment [1] is HCT-116. The experiment is described as follows: Induction of ROS generation in human HCT116 cells at 10 uM after 3 hrs by flow cytometry (reference value: 8.06%). It is filed as functional. A general note: Flow cytometry measures light scatter and fluorescence of single cells or particles in a stream.
A further experiment concerns RKO. The experiment is described as follows: Antiproliferative activity against human RKO cells assessed as reduction in cell viability after 48 hrs by MTT assay. It counts as functional, cell-based. The procedure, abridged:
(§1)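 3000 cells/well incubated in triplicate with serial concentrations of compound for 24, 48 or 72 h at 37 °C. MTT (5.0 mg/mL solution) added 3 h before the end. Formazan dissolved in DMSO, absorbance read at 570 and 630 nm. Viability normalised to vehicle control. IC50 from non-linear regression (variable slope), mean ± SD of triplicates.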
For orientation: Tetrazolium dyes change colour on reduction, which living cells bring about.

In experiment [2] the test system is HCT-116. The experiment is described as follows: Induction of cell cycle arrest in human HCT116 cells assessed as accumulation at G2/M phase at 5 uM after 12 hrs by propidium iodide staining-based flow cytometry (reference value: 10%). It counts as functional.
For experiment [3], the system named is HCT-116. The experiment is described as follows: Induction of apoptosis in human HCT116 cells assessed as early apoptotic cells at 10 uM after 24 hrs by annexin V/7-ADD staining-based flow cytometry (reference value: 5.20%). It counts as functional.
Experiment [4] is described as follows: Antiproliferative activity against human PANC1 cells assessed as reduction in cell viability after 48 hrs by MTT assay. It is filed as functional, cell-based. As to conditions: PANC-1, 48 h. The procedure, abridged:
as §1

In experiment [5] the test system is HT-29. Briefly: Antiproliferative activity against human HT-29 cells assessed as reduction in cell viability after 72 hrs by MTT assay. As to conditions: HT-29, 72 h. It counts as functional, cell-based. The procedure, abridged:
as §1

The subject of experiment [6] is HT-29. The experiment is described as follows: Antiproliferative activity against human HT-29 cells assessed as reduction in cell viability after 48 hrs by MTT assay. It counts as functional, cell-based. The note with it: HT-29, 48 h. The procedure, abridged: as §1
A further experiment relates to UACC-903. The experiment is described as follows: Antiproliferative activity against human UACC-903 cells assessed as reduction in cell viability after 24 hrs by MTT assay. It is filed as functional, cell-based. As to conditions: UACC-903, 24 h. The procedure, abridged:
as §1

With `CC(=O)Oc1ccccc1C(=O)NCC[Se]C#N`, the Activity stood at 9% with HCT-116 [1], 24% with HCT-116 [2] and 32.4% in the experiment on HCT-116 [3]. Further, the IC50 (in general, the concentration that gives 50% inhibition) in the experiment on RKO was determined as 2.2 µM; in experiment [4], 2.1 µM; in the experiment on HT-29 [5], 2.1 µM; with HT-29 [6], 2.1 µM; with UACC-903, 24.3 µM.

(Values after ChEMBL document CHEMBL3792386, “Design, Synthesis, and Biological Evaluation of Novel Selenium (Se-NSAID) Molecules as Anticancer Agents” (J Med Chem, 2016).)
